Source: PubChem
A selection: hits, their analogues and other compounds. The true share with any hit is near 2.2%.
SMARCA2 activ: SMARCA2 function activation, primary screen. activation, % at 9.1 µM. AID 652017. 370,000 compounds, 1% hits. MG213 cells, MMTV-luciferase reporter, dexamethasone, overnight; in the data active = activation above about 7.8%;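 also: 0% = vehicle wells and 100% = reference activator wells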
GalR3 antagonist: antagonists of human GalR3. O60755. HEK293 GalR3-CNG cAMP membrane potential fluorescence; galR3 body fused to GalR1 C-terminus. inhibition, % at 3 µM. 360,000 compounds, 0.44% hits;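 active = inhibition above the screen-wide average plus 3 SD, cut at about 13% in these data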;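 also: forskolin and galanin both at EC90 stimulate the cells; cAMP rise reported by CNG channel membrane potential dye signal; 0% = forskolin plus galanin with DMSO and 100% = forskolin alone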
Target sequence (O60755 1-299 limits assumed): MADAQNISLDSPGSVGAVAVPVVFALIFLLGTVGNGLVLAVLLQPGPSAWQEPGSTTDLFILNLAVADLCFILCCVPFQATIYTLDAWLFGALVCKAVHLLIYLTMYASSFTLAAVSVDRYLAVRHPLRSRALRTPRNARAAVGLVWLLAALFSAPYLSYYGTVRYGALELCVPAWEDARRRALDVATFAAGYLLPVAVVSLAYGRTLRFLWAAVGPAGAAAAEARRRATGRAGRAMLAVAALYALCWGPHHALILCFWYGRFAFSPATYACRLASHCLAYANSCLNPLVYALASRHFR
COUP-TFII inh: blocks human COUP-TFII nuclear receptor | HEK293T NGFI-A luciferase reporter, luminescence | 370,000 compounds, 0.7% hits | inhibition, % at 8.6 µM | P24468;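 active = inhibition above a per-plate cutoff, mean inhibition of test wells between control levels plus 3 SD, cut at about 38% in these data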;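 also: cells cotransfected with COUP-TFII expression vector driving the NGFI-A reporter; 0% = median of COUP-TF2 test wells and 100% = reporter-only cells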
NR2E3 ag-1: human photoreceptor-specific nuclear receptor agonism; Q9Y5X4; CHO-S Gal4-NCOR/VP16-NR2E3 two-hybrid, luciferase; inhibition of corepressor binding, % at 3.98 µM; 360,000 compounds, 0.35% hits;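 active = inhibition above the mean of all tested compounds plus 3 SD, cut at about 70% in these data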;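 also: 0% = DMSO with NR2E3 transfected cells and 100% = cells lacking NR2E3 construct; higher means lower luciferase signal from less NR2E3 corepressor binding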
Target sequence (Q9Y5X4 whole entry, looked up, the tested form may be a part): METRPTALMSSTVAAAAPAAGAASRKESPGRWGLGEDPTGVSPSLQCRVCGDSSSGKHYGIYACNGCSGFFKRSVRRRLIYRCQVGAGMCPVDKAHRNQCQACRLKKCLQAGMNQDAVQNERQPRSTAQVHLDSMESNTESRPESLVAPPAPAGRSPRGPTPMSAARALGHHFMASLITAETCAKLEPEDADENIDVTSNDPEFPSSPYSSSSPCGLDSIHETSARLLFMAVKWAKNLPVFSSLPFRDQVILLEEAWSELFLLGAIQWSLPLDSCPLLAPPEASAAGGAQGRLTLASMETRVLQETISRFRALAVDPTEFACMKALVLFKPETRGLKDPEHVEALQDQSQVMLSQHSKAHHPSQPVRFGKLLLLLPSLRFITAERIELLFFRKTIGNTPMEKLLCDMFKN
NR2E3 ag-2: agonists of human nuclear receptor NR2E3 | Q9Y5X4 | 320,000 compounds, 0.12% hits | GST-NR2E3/biotin-RetCOR TR-FRET, 1536-well | inhibition of corepressor binding, % at 4.78 µM;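 active = percent inhibition above the cutoff of mean plus 3 SD of all tested compounds, set per screening campaign, cut at about 20% in these data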;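 also: 0% = DMSO wells and 100% = biotin wells as full block of FRET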
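Format: 1536-well format; test system: GST-NR2E3 and biotin-RetCOR proteins; read-out basis: percent inhibition of TR-FRET ratio; timing: 5 h incubation at 4 °C; detection: time-resolved FRET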
NR2E3 ag confirm: confirmation of human NR2E3 agonists; 2,300 compounds, 51% hits; inhibition, % at 3.98 µM; CHO-S mammalian two-hybrid NR2E3-NCOR, luciferase luminescence; AID 624378; shares compounds with NR2E3 ag-1;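 active = average inhibition above a cutoff equal to the mean inhibition of all tested compounds plus one SD, cut at about 70% in these data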;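 also: 0% = DMSO in NR2E3 cells and 100% = DMSO in cells lacking NR2E3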
VP16 counter: reduces GAL4-VP16 reporter signal in NR2E3 counterscreen; 2,300 compounds, 29% hits; CHO-S GAL4-VP16 luciferase reporter, luminescence; shares compounds with NR2E3 ag-1; inhibition, % at 3.98 µM;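 active = mean inhibition above a cutoff equal to the average over all tested compounds plus one standard deviation, cut at about 70% in these data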;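 also: luciferase from a UAS reporter driven by GAL4-VP16 transactivation; 0% = DMSO with VP16-transfected cells and 100% = DMSO with cells lacking VP16; higher means less reporter light so more repression of VP16 activity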
Numbers without * were called inactive; x = no result shown.

SMILES | SMARCA2 activ | GalR3 antagonist | COUP-TFII inh | NR2E3 ag-1 | NR2E3 ag-2 | NR2E3 ag confirm | VP16 counter
Cn1ncc2c(N3CCC(Cc4ccccc4)CC3)ncnc21 | -2 | -5 | 14 | 28 | 0 | x | x
O=S(=O)(Nc1ccc2c(c1)OCCO2)c1ccc2oc3ccccc3c2c1 | -3 | -10 | 2 | 81* | 0 | 84* | 68
CCCCN1CCN(C(=O)C2CCN(S(=O)(=O)c3ccc4[nH]c(=O)oc4c3)CC2)CC1 | -4 | x | -14 | x | x | x | x
COC(=O)c1sc(NC(=O)c2cc(-c3ccccc3)nc3ccccc23)c(C#N)c1C | -1 | 7 | -7 | 49 | -1 | 54 | 63
CCOc1ccc(CCNC(=O)COC(=O)Cc2ccc(F)cc2)cc1OCC | -1 | -1 | 12 | 59 | 2 | 22 | 13
CCCCn1c(CN2CCN(c3cccc(Cl)c3)CC2)nc2c1c(=O)n(C)c(=O)n2C | -3 | -6 | 1 | -14 | -1 | x | x
C=CC[n+]1c(-c2ccc(Cl)cc2Cl)csc1Nc1ccc(NC(C)=O)cc1 | -11 | -6 | 30 | 68 | -3 | 73* | 56
COC(=O)[C@H]1C[C@]2(C(/C=C(\C)CCC=C(C)C)S(=O)(=O)c3ccccc3)c3ccccc3N[C@H]2N1 (some centres undefined) | x | x | 8 | x | x | x | x
CC(OC(=O)c1cc(Br)ccc1O)C(=O)Nc1ccc(S(=O)(=O)N2CCCC2)cc1 (centres undefined) | -7 | -1 | -2 | 52 | -1 | -23 | -4
Cc1cc(=O)[nH]c(SCC(=O)Nc2ccc(Br)cc2)c1C#N | -4 | -4 | -16 | 78* | -3 | 98* | 90*
CCC(=O)N1CCN(c2ccc(NC(=O)c3ccco3)cc2Cl)CC1 | 0 | 0 | -4 | -1 | x | x | x
Cc1onc(-c2c(F)cccc2Cl)c1-c1ncc(-c2ccc(Cl)cc2)o1 | 4 | 2 | -10 | x | x | x | x
Cc1csc2c(N3CCN(C(=O)c4ccc(C(C)(C)C)cc4)CC3)ncnc12 | -2 | -6 | 0 | 77* | -4 | 97* | 84*
CCCn1c(CN2CCN(c3cccc(Cl)c3)CC2)nc2c1c(=O)n(C)c(=O)n2C | -3 | x | 8 | 93* | -1 | 94* | 85*
S=C1NCCc2ccc(Cl)cc2C1c1ccccc1 (centres undefined) | -9 | -8 | 17 | 61 | 3 | 43 | 21
CCCCCCCCNc1ncnc2ccccc12 | x | x | x | 92* | 0 | 99* | 92*
Nc1[nH]c(C(=O)c2ccccc2)c(-c2ccccc2[N+](=O)[O-])c1C(=O)NCCc1c[nH]c2ccccc12 | -9 | -2 | 27 | x | x | x | x
O=C(C=P(c1ccccc1)(c1ccccc1)c1ccccc1)c1ccccc1-c1ccccc1C(=O)C=P(c1ccccc1)(c1ccccc1)c1ccccc1 | -12 | 33* | 80* | 98* | x | 100* | 87*
CCOc1ccc(-c2nc(CSCC(=O)NCC3CCCO3)c(C)o2)cc1 (centres undefined) | -2 | -2 | -3 | 104* | 1 | 92* | 87*
CN1CCCC1CCNc1ccc2oc3ccccc3c(=O)c2c1 (centres undefined) | 4 | -13 | -56 | x | 0 | x | x
COC(=O)c1cc(S(=O)(=O)N2CCC(c3cc(OC)ccc3OC)C2)c[nH]1 (centres undefined) | -2 | 1 | 15 | 81* | 2 | 69 | 62
O=C(CN1C(=O)c2cccnc2Oc2ccc(Cl)cc21)NC1CCCC1 | 1 | -6 | -7 | -9 | 2 | x | x
Cc1cccc(CNC(=S)OC2CCC23CCC(c2ccccc2)CC3)c1 (centres undefined) | 0 | x | -9 | x | x | x | x
CN(C)Cc1nc2ccccc2c(=O)n1Cc1nc(-c2cc3ccccc3o2)cs1 | -4 | -2 | 14 | -2 | -4 | x | x
COc1ccc(-c2nnc(SCc3ccccc3)n2N)cc1 | 3 | -3 | -21 | -57 | 1 | x | x
SMILES | SMARCA2 activ | GalR3 antagonist | COUP-TFII inh | NR2E3 ag-1 | NR2E3 ag-2 | NR2E3 ag confirm | VP16 counter
CC(CN1CCN(CCOCCO)CC1)CN1c2ccccc2Sc2ccc(Cl)cc21 (centres undefined) | -5 | -7 | 5 | 49 | x | 26 | 7
CN(C)c1nc(=NCc2cccs2)ss1 | 13* | -5 | 24 | 97* | x | 23 | -10
CC(C)Cn1c(N)c(C(=O)CSc2ccc3c(c2)OCCO3)c(=O)n(C)c1=O | -6 | -4 | 28 | 59 | -5 | 92* | 85*
Cc1cc(C(=O)CSc2nc3ccccc3c(=O)n2C)c(C)n1Cc1ccc2c(c1)OCO2 | -6 | 2 | 25 | 69 | -4 | 95* | 76*
COc1ccc(CCNC(=O)C2CC3Cn4c(nc5cc6ccccc6cc54)C3N2C)cc1 (centres undefined) | 0 | -4 | 0 | 53 | -3 | 32 | 35
CC(O)(c1ccncc1)c1nc(-c2cccc(C(F)(F)F)c2)cs1 (centres undefined) | -6 | -7 | 16 | 85* | x | 93* | 74*
O=C(CSc1nnc(COc2ccc(Cl)cc2)n1Cc1ccco1)Nc1ccc2c(c1)OCO2 | -1 | x | 21 | x | x | x | x
COc1ccc(NS(=O)(=O)c2ccc(-n3cnnn3)cc2)cc1OC | -3 | -2 | 12 | 61 | -2 | -5 | 5
CC[n+]1c(/C=C/c2ccc(OC)c(OC)c2)ccc2ccccc21 | 5 | -10 | -40 | -138 | 5 | x | x
COc1ccccc1OCCNS(=O)(=O)c1ccc2oc3ccccc3c2c1 | -3 | -6 | 1 | 51 | 0 | 62 | 68
O=C(O)c1ccc(N/N=C/C=C/c2ccc([N+](=O)[O-])o2)cc1 | -1 | -9 | -13 | -22 | -8 | x | x
CC1=C(C)/C(=N\OS(=O)(=O)c2ccc(C)cc2)C=CC1=O | -11 | 5 | 27 | 71* | -1 | 8 | 4
Cc1ccc(S(=O)(=O)c2ccc([N+](=O)[O-])o2)cc1 | -12 | 9 | 17 | 66 | x | 92* | 13
CSc1ccc(CN2C(=O)C(F)(F)Oc3c(C(C)=O)cccc32)cc1 | x | x | x | 49 | x | 44 | 53
NC(=O)c1cc(S(=O)(=O)N2CCCCC2)cs1 | 2 | -1 | -12 | 1 | -2 | x | x
Fc1cccc(/C=N/Nc2ncnc3nc[nH]c23)c1 | 6 | 0 | -84 | -53 | 4 | x | x
Cc1cc(C)cc(NC(=O)O[C@@H]2CC[C@@]34CCCN3C(=O)CCC[C@H]4C2)c1 | x | x | 0 | x | x | x | x
S=C(NCc1ccc(Cl)cc1)OC1CCC12CCC(c1ccccc1)CC2 (centres undefined) | 0 | x | 6 | x | x | x | x
O=C(Nc1nc(-c2cc3ccccc3o2)cs1)c1ccc(S(=O)(=O)N2CCCC2)cc1 | 0 | -4 | 5 | 24 | -3 | x | x
Cc1ccc(S(=O)(=O)N(C)Cc2cc3cc(C)ccc3[nH]c2=O)cc1 | -1 | 4 | -12 | -6 | 3 | x | x
CCOC(=O)[C@@]12CCCC=C1N(CCc1ccc(Cl)cc1)C(=O)[C@H]2CC(=O)NCc1cccc(C(F)(F)F)c1 | -5 | x | 6 | x | x | x | x
